Test results reported in ChEMBL document CHEMBL1128448, “Synthesis and antifungal activity of new azole derivatives containing an N-acylmorpholine ring” (1995).
In brackets after ≈: the same amount, converted by molar mass.

Key:
Mus sp. [1] = assay: In vivo evaluation of % survival rate after peroral administration on 9th day at dose 2.5 mg/kg; type: functional; conditions: for survival at 2.5 mg/kg: Mus sp., po
Rhodotorula mucilaginosa = assay: In vitro evaluation of minimum inhibitory concentration against Rhodotorula rubra 16; type: functional
How it was run: (§1)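 Stocks are 800 μg/mL in 50% ethanol. Each plate gets 10 μL of inoculum at 10^5 cfu/mL. Incubation at 25 °C, 48 h for yeasts and 120 h for dermatophytes and molds. Organisms are ATCC strains or clinical isolates.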

Mus sp. [2] = assay: In vivo evaluation of % survival rate after peroral administration on 9th day at dose 1 mg/kg; type: functional; conditions: for Survival: route oral, 1 mg/kg
Mus sp. [3] = assay: In vivo evaluation of % survival rate after peroral administration on 7th day at dose 2.5 mg/kg; type: functional; conditions: for survival at 2.5 mg/kg: Mus sp., po
Mus sp. [4] = assay: In vivo evaluation of % survival rate after peroral administration on 3rd day at dose 2.5 mg/kg; type: functional; conditions: for survival at 2.5 mg/kg: Mus sp., po
Mus sp. [5] = assay: In vivo evaluation of % survival rate after peroral administration on 5th day at dose 2.5 mg/kg; type: functional; conditions: for survival at 2.5 mg/kg: Mus sp., po
Trichophyton rubrum = assay: In vitro evaluation of minimum inhibitory concentration against Trichophyton rubrum 90; type: functional; how it was run: as §1
Mus sp. [6] = assay: In vivo evaluation of % survival rate after peroral administration on 3rd day at dose 1 mg/kg; type: functional; conditions: for Survival: route oral, 1 mg/kg
Nannizzia gypsea = assay: In vitro evaluation of minimum inhibitory concentration against Microsporum gypseum 22; type: functional; how it was run: as §1
Candida albicans [7] = assay: In vivo evaluation of minimum inhibitory concentration against Candida albicans 60; type: functional
How it was run: (§2)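 Broth macrodilution MIC following NCCLS M27-P, in RPMI-1640 buffered with 0.165 M MOPS. Fluconazole was dissolved in water and other drugs in DMSO. C. parapsilosis ATCC 22019 served as the reference strain in every run. MIC was the lowest concentration giving turbidity at or below the 80% inhibition standard.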

Mus sp. [8] = assay: In vivo evaluation of % survival rate after peroral administration on 7th day at dose 1 mg/kg; type: functional; conditions: for Survival: route oral, 1 mg/kg
Mus sp. [9] = assay: In vivo evaluation of % survival rate after peroral administration on 5th day at dose 1 mg/kg; type: functional; conditions: for Survival: route oral, 1 mg/kg
Microsporum canis = assay: In vitro evaluation of minimum inhibitory concentration against Microsporum canis 47; type: functional; how it was run: as §1
Candida parapsilosis = assay: In vitro evaluation of minimum inhibitory concentration against Candida parapsilosis 61; type: functional; how it was run: as §1
Candida tropicalis = assay: In vitro evaluation of minimum inhibitory concentration against Candida tropicalis 2.11; type: functional; how it was run: as §1
Kluyveromyces marxianus = assay: In vitro evaluation of minimum inhibitory concentration against Candida pseudotropicalis 13; type: functional; how it was run: as §1
Trichophyton benhamiae = assay: In vitro evaluation of minimum inhibitory concentration against Trichophyton mentagrophytes 23; type: functional, Arthroderma benhamiae; how it was run: as §1
Pichia kudriavzevii = assay: In vitro evaluation of minimum inhibitory concentration against Candida krusei 70; type: functional; how it was run: as §1
Candida albicans [10] = assay: In vitro evaluation of minimum inhibitory concentration against Candida albicans 76; type: functional; how it was run: as §1
[11] = system: Meyerozyma guilliermondii; assay: In vitro evaluation of minimum inhibitory concentration against Candida guilliermondii 26; type: functional; how it was run: as §1
Candida albicans [12] = assay: In vivo evaluation of minimum inhibitory concentration against Candida albicans 406; type: functional; how it was run: as §2
Nakaseomyces glabratus = assay: In vitro evaluation of minimum inhibitory concentration against Torulopsis glabrata 78; type: functional; conditions: Nakaseomyces glabratus; read-out: MIC; how it was run: as §1
Aspergillus niger = assay: In vitro evaluation of minimum inhibitory concentration against Aspergillus niger 18; type: functional; conditions: Aspergillus niger; read-out: MIC; how it was run: as §1
Aspergillus flavus = assay: In vitro evaluation of minimum inhibitory concentration against Aspergillus flavus 19; type: functional; conditions: Aspergillus flavus; read-out: MIC; how it was run: as §1
Aspergillus fumigatus = assay: In vitro evaluation of minimum inhibitory concentration against Aspergillus fumigatus 33; type: functional; conditions: Aspergillus fumigatus; read-out: MIC; how it was run: as §1
[13] = Rhodotorula mucilaginosa, read-out: MIC
[14] = Candida albicans, read-out: MIC
[15] = Trichophyton rubrum, read-out: MIC
[16] = Nannizzia gypsea, read-out: MIC
[17] = Microsporum canis, read-out: MIC
[18] = Lodderomyces parapsilosis, read-out: MIC
[19] = Candida tropicalis, read-out: MIC
[20] = Kluyveromyces marxianus, read-out: MIC
[21] = Trichophyton benhamiae, read-out: MIC
[22] = Pichia kudriavzevii, read-out: MIC
[23] = Meyerozyma guilliermondii, read-out: MIC

| SMILES | survival at 2.5 mg/kg (Mus sp. [1]) [%] | MIC (Rhodotorula mucilaginosa; [13]) [µg/mL] | MIC (Candida albicans [12]; [14]) [µg/mL] | survival at 2.5 mg/kg (Mus sp. [3]) [%] | MIC (Nakaseomyces glabratus) [µg/mL] | survival at 2.5 mg/kg (Mus sp. [4]) [%] | survival at 2.5 mg/kg (Mus sp. [5]) [%] | MIC (Trichophyton rubrum; [15]) [µg/mL] | MIC (Nannizzia gypsea; [16]) [µg/mL] | MIC (Candida albicans [7]; [14]) [µg/mL] | MIC (Aspergillus niger) [µg/mL] | MIC (Microsporum canis; [17]) [µg/mL] | MIC (Aspergillus flavus) [µg/mL] | MIC (Candida parapsilosis; [18]) [µg/mL] | MIC (Candida tropicalis; [19]) [µg/mL] | MIC (Kluyveromyces marxianus; [20]) [µg/mL] | MIC (Trichophyton benhamiae; [21]) [µg/mL] | MIC (Aspergillus fumigatus) [µg/mL] | MIC (Pichia kudriavzevii; [22]) [µg/mL] | MIC (Candida albicans [10]; [14]) [µg/mL] | also measured |
| --- | --- | --- | --- | --- | --- | --- | --- | --- | --- | --- | --- | --- | --- | --- | --- | --- | --- | --- | --- | --- | --- |
| C[C@H]1N(C(=O)c2ccc(C(F)(F)F)cc2)CCO[C@@]1(Cn1cncn1)c1ccc(F)cc1F (racemic) | – | – | – | – | – | – | – | – | – | – | – | – | – | – | – | – | – | – | – | – | Survival (Mus sp. [1]; route oral, 2.5 mg/kg): 90%; MIC (Rhodotorula mucilaginosa): 40 µg/mL (≈ 85.8 µM); Survival (Mus sp. [2]): 0%; Survival (Mus sp. [3]; route oral, 2.5 mg/kg): 90%; Survival (Mus sp. [4]; route oral, 2.5 mg/kg): 100%; Survival (Mus sp. [5]; route oral, 2.5 mg/kg): 100%; MIC (Trichophyton rubrum): 20 µg/mL (≈ 42.9 µM); Survival (Mus sp. [6]): 80%; MIC (Nannizzia gypsea): 40 µg/mL (≈ 85.8 µM); MIC (Candida albicans [7]): 1.25 µg/mL (≈ 2.68 µM); Survival (Mus sp. [8]): 10%; Survival (Mus sp. [9]): 70%; MIC (Microsporum canis): 40 µg/mL (≈ 85.8 µM); MIC (Candida parapsilosis): 40 µg/mL (≈ 85.8 µM); MIC (Candida tropicalis): 80 µg/mL (≈ 172 µM); MIC (Kluyveromyces marxianus): 5 µg/mL (≈ 10.7 µM); MIC (Trichophyton benhamiae): 80 µg/mL (≈ 172 µM); MIC (Pichia kudriavzevii): 80 µg/mL (≈ 172 µM); MIC (Candida albicans [10]): 80 µg/mL (≈ 172 µM); MIC [11]: 80 µg/mL (≈ 172 µM) |
| C[C@H]1N(C(=O)c2ccc(C(F)(F)F)cc2)C[C@H](O)O[C@@]1(Cn1cncn1)c1ccc(Cl)cc1Cl (racemic) | 100 | 2.5 (≈ 4.85 µM) | 0.63 (≈ 1.22 µM) | 100 | 20 (≈ 38.8 µM) | 100 | 100 | 40 (≈ 77.6 µM) | 40 (≈ 77.6 µM) | 1.25 (≈ 2.43 µM) | > 80 | 40 (≈ 77.6 µM) | 20 (≈ 38.8 µM) | 2.5 (≈ 4.85 µM) | 20 (≈ 38.8 µM) | 0.15 (≈ 0.291 µM) | 40 (≈ 77.6 µM) | 20 (≈ 38.8 µM) | 10 (≈ 19.4 µM) | 5 (≈ 9.7 µM) | survival at 1 mg/kg (Mus sp. [2]; Mus sp., po): 70%; survival at 1 mg/kg (Mus sp. [6]; Mus sp., po): 100%; survival at 1 mg/kg (Mus sp. [8]; Mus sp., po): 90%; survival at 1 mg/kg (Mus sp. [9]; Mus sp., po): 100%; MIC [11, 23]: 5 µg/mL (≈ 9.7 µM) |
| C[C@H]1N(C(=O)c2ccccc2)CCO[C@@]1(Cn1cncn1)c1ccccc1 (racemic) | 0 | > 80 | > 80 | 0 | > 80 | 40 | 0 | > 80 | > 80 | > 80 | > 80 | > 80 | > 80 | > 80 | > 80 | > 80 | > 80 | > 80 | > 80 | > 80 | MIC [11, 23]: > 80 µg/mL |
| C[C@H]1N(C(=O)c2ccc(C(F)(F)F)cc2)C[C@H](O)O[C@@]1(Cn1cncn1)c1ccc(F)cc1F (racemic) | 100 | > 80 | – | 100 | > 80 | 100 | 100 | – | – | – | – | – | – | – | > 80 | – | – | – | – | – | MIC (Candida albicans [12]): 2.5 µg/mL (≈ 5.18 µM); Survival (Mus sp. [2]): 25%; MIC (Trichophyton rubrum): >80 µg/mL; Survival (Mus sp. [6]): 85%; MIC (Candida albicans [7]): 10 µg/mL (≈ 20.7 µM); Survival (Mus sp. [8]): 55%; Survival (Mus sp. [9]): 85%; MIC (Microsporum canis): 80 µg/mL (≈ 166 µM); MIC (Candida parapsilosis): 80 µg/mL (≈ 166 µM); MIC (Kluyveromyces marxianus): 10 µg/mL (≈ 20.7 µM); MIC (Candida albicans [10]): >80 µg/mL; MIC [11]: >80 µg/mL |
| C[C@H]1N(C(=O)c2ccc(OCC(F)(F)C(F)F)cc2)CC(=O)O[C@@]1(Cn1cncn1)c1ccc(Cl)cc1Cl (racemic) | 60 | 80 (≈ 139 µM) | 1.25 (≈ 2.17 µM) | 80 | > 80 | 90 | 90 | > 80 | 80 (≈ 139 µM) | 2.5 (≈ 4.35 µM) | > 80 | > 80 | > 80 | 20 (≈ 34.8 µM) | 80 (≈ 139 µM) | 10 (≈ 17.4 µM) | > 80 | > 80 | > 80 | 20 (≈ 34.8 µM) | MIC [11, 23]: 80 µg/mL (≈ 139 µM) |
